According to ChEMBL document CHEMBL1134269, “Structure-affinity relationships of a unique nicotinic ligand: N(1)-dimethyl-N(4)-phenylpiperazinium iodide (DMPP)” (J Med Chem, 2001):
pKi: −log10 of the molar value.

What was measured:
[1] = system: Mus musculus; test: Effect(%) respect to that of 5 ug/kg of morphine injected intracerebroventricularly; type: functional
Procedure, shortened: (§1)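 Mouse hot-plate test with compounds given icv. Minimum analgesic dose recorded; efficacy expressed relative to 5 μg morphine icv. Nicotinic origin of analgesia tested by reversal with mecamylamine 2 mg/kg i.p.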

[2] = system: Mus musculus; test: Minimal analgesic dose of compound injected intracerebroventricularly; type: functional; procedure, shortened: as §1
[3] = molecular target: Neuronal acetylcholine receptor; alpha4/beta2 (Rattus norvegicus, UniProt P09483+P12390); test: Binding affinity against nicotinic receptors from rat brain using [3H]cytisine as radioligand
Procedure, shortened: (§2)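 Rat brain homogenate membranes (15 mg wet tissue) in 50 mmol Tris-HCl, pH 7.4 at 2 °C, with NaCl, KCl, MgCl₂ and CaCl₂. Incubated 75 min at 2 °C with 2 nmol [³H]-cytisine. Separated by GF/C filtration. Nonspecific binding defined with […] (–)-nicotine bitartrate. Ki calculated by Cheng-Prusoff using Kd 1.5 nmol.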

[4] = Compound was evaluated for pKi; procedure, shortened: as §2
[5] = molecular target: Neuronal acetylcholine receptor subunit alpha-7 (Rattus norvegicus, UniProt Q05941); test: compound was evaluated for pKi
Chain of Neuronal acetylcholine receptor subunit alpha-7 (Q05941 whole entry): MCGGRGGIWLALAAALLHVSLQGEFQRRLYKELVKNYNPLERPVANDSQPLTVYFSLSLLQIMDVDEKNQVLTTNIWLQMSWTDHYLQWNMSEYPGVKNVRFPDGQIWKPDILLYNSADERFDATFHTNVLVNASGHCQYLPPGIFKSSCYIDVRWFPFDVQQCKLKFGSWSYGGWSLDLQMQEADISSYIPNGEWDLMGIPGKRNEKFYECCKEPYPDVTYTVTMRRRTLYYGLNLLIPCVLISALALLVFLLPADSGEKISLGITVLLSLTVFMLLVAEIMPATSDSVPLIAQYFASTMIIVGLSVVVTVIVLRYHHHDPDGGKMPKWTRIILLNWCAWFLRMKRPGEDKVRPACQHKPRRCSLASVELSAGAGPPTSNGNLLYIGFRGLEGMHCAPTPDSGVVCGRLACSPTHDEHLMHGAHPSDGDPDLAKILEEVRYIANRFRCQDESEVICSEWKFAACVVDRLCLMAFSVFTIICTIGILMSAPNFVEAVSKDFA

Chain of Neuronal acetylcholine receptor; alpha4/beta2 (P09483 whole entry): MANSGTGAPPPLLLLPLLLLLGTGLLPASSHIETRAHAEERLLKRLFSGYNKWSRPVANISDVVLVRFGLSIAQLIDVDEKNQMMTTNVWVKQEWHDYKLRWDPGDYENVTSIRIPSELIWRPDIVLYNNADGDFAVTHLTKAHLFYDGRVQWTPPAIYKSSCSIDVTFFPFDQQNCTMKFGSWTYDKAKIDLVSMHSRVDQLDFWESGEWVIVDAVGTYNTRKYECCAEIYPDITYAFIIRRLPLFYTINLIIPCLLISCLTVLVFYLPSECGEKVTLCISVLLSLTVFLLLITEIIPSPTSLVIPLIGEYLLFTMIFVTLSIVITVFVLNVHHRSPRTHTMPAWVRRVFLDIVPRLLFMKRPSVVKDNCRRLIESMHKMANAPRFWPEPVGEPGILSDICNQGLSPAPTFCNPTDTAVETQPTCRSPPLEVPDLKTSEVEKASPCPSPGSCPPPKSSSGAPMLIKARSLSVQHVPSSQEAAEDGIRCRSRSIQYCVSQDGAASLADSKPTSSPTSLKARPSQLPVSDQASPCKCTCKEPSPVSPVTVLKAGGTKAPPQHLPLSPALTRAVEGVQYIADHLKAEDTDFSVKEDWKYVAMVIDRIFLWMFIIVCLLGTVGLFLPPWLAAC
Chain of Neuronal acetylcholine receptor; alpha4/beta2 (P12390 whole entry): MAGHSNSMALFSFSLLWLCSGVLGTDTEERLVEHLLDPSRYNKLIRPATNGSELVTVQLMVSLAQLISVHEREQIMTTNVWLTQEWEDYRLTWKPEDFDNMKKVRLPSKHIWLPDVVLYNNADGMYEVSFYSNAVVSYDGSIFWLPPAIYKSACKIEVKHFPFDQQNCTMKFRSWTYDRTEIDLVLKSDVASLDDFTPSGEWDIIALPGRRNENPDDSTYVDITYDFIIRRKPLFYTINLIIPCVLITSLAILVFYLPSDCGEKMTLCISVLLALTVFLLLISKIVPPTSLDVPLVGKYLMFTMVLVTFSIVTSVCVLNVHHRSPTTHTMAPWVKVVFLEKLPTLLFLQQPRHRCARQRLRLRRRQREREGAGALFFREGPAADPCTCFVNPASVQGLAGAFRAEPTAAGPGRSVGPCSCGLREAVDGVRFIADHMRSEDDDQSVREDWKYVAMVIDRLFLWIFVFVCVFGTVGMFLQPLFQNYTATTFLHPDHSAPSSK

Compound	pKi [3]	also measured
O=C(O)C(=O)O.c1cncc(N2CCNCC2)c1	7.05	Efficacy [1]: 51.1%; M.A.D [2]: 50 µg/kg; Log Ki [4]: -7.05
CN1CCN(c2cccc(F)c2)CC1.O=C(O)C(=O)O	5.19	Log Ki [4]: -5.19
CC(=O)c1ccc(N2CCNCC2)cc1	< 5.00	–
CC(=O)Nc1cccc(N2CCN(C)CC2)c1	< 5.00	–
Cc1cccc(N2CCN(C)CC2)c1	< 5.00	–
O=[N+]([O-])c1cccc(N2CCNCC2)c1	< 5.00	–
Fc1cccc(N2CCNCC2)c1	< 5.00	–
CN1CCN(c2cccc(C#N)c2)CC1	< 5.00	–
CN1CCN(c2ccc(O)cc2)CC1	< 5.00	–
CN1CCN(c2cccc(O)c2)CC1	< 5.00	–
c1cc2c(cc1N1CCNCC1)OCO2	< 5.00	–
FC(F)(F)c1cccc(N2CCNCC2)c1	< 5.00	–
C[N+]1(C)CCN(c2ccc3c(c2)OCO3)CC1.[I-]	6.17	Log Ki [4]: -6.17
CN1CCN(c2cccc(N)c2)CC1	6.74	Log Ki [4]: -6.74
Cc1ccccc1N1CCN(C)CC1	< 5.00	–
CN1CCN(C2=CC(=O)CC2)CC1	< 5.00	–

Compound	pKi [3]	also measured
CN1CCN(C2=CC(=O)CCC2)CC1	< 5.00	–
CC(=O)c1ccc(N2CCN(C)CC2)cc1	< 5.00	–
CN1CCN(c2cccc(C(F)(F)F)c2)CC1	< 5.00	–
CN1CCN(c2ccc3c(c2)OCO3)CC1	< 5.00	–
CN1CC=C(c2ccccc2)CC1	< 5.00	–
CN1CCN(c2cccnn2)CC1.O=C(O)C(=O)O	6.41	Log Ki [4]: -6.41
c1cc(N2CCNCC2)ccn1	< 5.00	–
Fc1ccc(N2CCNCC2)cc1	< 5.00	–
CN1CCN(c2ccc([N+](=O)[O-])cc2)CC1	< 5.00	–
CN1CCN(c2ccc(F)cc2)CC1	< 5.00	–
CC(=O)Oc1cccc(N2CCN(C)CC2)c1	6.10	pKi [5]: 6.10
CN1CCN(c2ccc(N)cc2)CC1	< 5.00	–
CN1CCN(c2cccc(Cl)c2)CC1	< 5.00	–
CN1CCC(c2ccccc2)CC1	< 5.00	–
CN1CC=C(c2cccnc2)CC1.Cl	–	Efficacy [1]: 36.5%; M.A.D [2]: 1 µg/kg
